Series [1] has as its system L1210. Briefly: Compound tested for inhibition of growth of L1210 cells in culture at 10e-4 M; NI = no inhibition. The note with it: Mus musculus. Type of series: functional, cell-based. A digest of the protocol:
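Murine L1210 leukemia cells were harvested in log phase and resuspended in RPMI 1640 with 10% fetal bovine serum at a starting density of 17.5×10^4 cells/mL. Analogue stock was 5×10⁻³ M in phosphate-buffered saline, pH 7.4, filter-sterilized, then serially diluted in medium. Final concentrations were 10⁻⁴ to 10⁻⁸ M. Cultures grew 72 h at 37 °C and were counted every 24 h by Coulter counter against untreated controls.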

The nature of series [2]: Compound was tested for apparent dissociation constant at pH 7. It counts as ADME. Put shortly:
(§1)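 pKa values were determined potentiometrically on 0.001 M solutions with a pH meter. For one analogue the values came from least-squares analysis with activity corrections. Measurement temperature was recorded with each value, and standard deviations were reported.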

The nature of series [3]: Compound was tested for apparent dissociation constant at pH 14. Type of series: ADME. A digest of the protocol:
as §1

Series [4] in a line: Compound was tested for apparent dissociation constant at pH 9. It counts as ADME. Put shortly: as §1
The nature of series [5]: Compound was tested for apparent dissociation constant at pH 10. It counts as ADME. A digest of the protocol:
as §1

The nature of series [6]: Compound was tested for apparent dissociation constant at pH 13. It counts as ADME. Put shortly: as §1

Calls of active or inactive are those of the source. The calls are words filed in the database; no cut-off is given here.

Regarding `NS(=O)(=O)c1[nH]cnc1NC=O`, the inhibition result in series [1] was “inactive”. The pKa – broadly, the pH at which an ionisable group is half protonated – in series [2] turned out to be 8.7.

For `Nc1[nH]cnc1S(N)(=O)=O`, in series [1], the inhibition result is “inactive”. The pKa in series [2] worked out at 9.43.

As to `NC1=NS(=O)(=O)c2nc[nH]c2N1`, the pKa in series [3] was 11.6; in series [4], 6.84. Further, the inhibition entry in series [1] was “inactive”.

Consider `O=C1Nc2[nH]cnc2S(=O)(=O)N1`, for which the pKa came out at 8.99 in series [5], 11 in series [6] and 2.55 in series [2]. Besides, the inhibition entry in series [1] was “inactive”.

These data come from ChEMBL document CHEMBL1121441, “Synthesis and properties of the sulfonyl analogues of 4(5)-aminoimidazole-5(4)-carboxamide, 4(5)-(formylamino)imidazole-5(4)-carboxamide, guanine, and xanthine” (J Med Chem, 1980).
